Experimental data from publication PMC3268354 (Bioorganic & Medicinal Chemistry Letters, 2012).

These molecules were tested on cPLA2α (assay: reported cPLA2α inhibition of training and test set compounds). Settings: assigned from reported activity of training set compounds.
Type: biochemical
`CCCCCCCCCCCCCCC(=O)C(=O)NCCCC(=O)O` [Compound 1] was tested, and the “Class (activity class assigned for HipHop refine model)” value (“Class” below) was “Active”.
`O=C(COc1ccc(SCCCCCc2ccccc2)cc1)COc1ccc(C(=O)O)cc1` [Compound 6] was tested, and the “Class” value was “Highly active”.
In the case of `CCCCCCCCCCOc1ccc(OCC(=O)COc2ccc(C(=O)O)cc2)cc1` [Compound 7], the “Class” value is reported as “Highly active”.
For `O=C(COc1ccc(SCCCCSc2nccs2)cc1)COc1ccc(C(=O)O)cc1` [Compound 14], the “Class” value was “Active”.
`O=C(COc1ccc(C(=O)O)cc1)COc1ccc(C(=O)NCCCCc2ccccc2)cc1` [Compound 16] was tested, and the “Class” value was “Inactive”.
`CN(CCc1ccccc1)C(=O)CSc1ccc(OCC(=O)COc2ccc(C(=O)O)cc2)cc1` [Compound 17] was tested, and the “Class” value was “Inactive”.
`Cn1ccnc1SCCCCOc1ccc(OCC(=O)COc2ccc(C(=O)O)cc2)cc1` [Compound 18] was tested, and the “Class” value was “Inactive”.

These molecules were tested on cPLA2α-mediated AA release in human monocytes (assay: cPLA2α-mediated AA release in Ca2+-ionophore A23187-stimulated human monocytes). Settings: human monocytes stimulated with A23187.
Type: cell-based
Method in brief: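 Human monocytes were stimulated with Ca2+-ionophore A23187 in the presence of test compound, and arachidonic acid release was measured. Inhibition is expressed as IC50. A reference cPLA2α inhibitor was run as an assay control.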
With “N-{(2S,4R)-4-(biphenyl-2-ylmethyl-isobutyl-amino)-1-[2-(2,4-difluorobenzoyl)-benzoyl]-pyrrolidin-2-ylmethyl}-3-[4-(2,4-dioxothiazolidin-5-ylidenemethyl)-phenyl]acrylamide [Compound 43]” the “inhibition of AA release” value was “inhibited AA release as expected”.
